Source: ChEMBL document CHEMBL4359831, “Chemoproteomics of an Indole-Based Quinone Epoxide Identifies Druggable Vulnerabilities in Vancomycin-Resistant Staphylococcus aureus” (J Med Chem, 2019)
Values after ≈ are worked out from the molar mass of the structure shown. Active and inactive are the calls of the source. The rule behind the calls is not given here.

Assays:
Staphylococcus aureus [1] = test: Binding affinity to Staphylococcus aureus ATCC 29213 MarR family transcriptional regulator at 10 uM in presence of 9-(Pent-4-yn-1-yl)-1a,10a-dihydro-2H-oxireno[2',3':4,5]-benzo[1,2-a]carbazole-2,10(9H)-dione after 1 hr by biotin-azide fluorescence dependent LC-MS/MS-based ABPP assay
Outline: (§1)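 Competitive LC–MS/MS ABPP on S. aureus soluble proteome. Pretreatment 1 h with DMSO, compound (10 μM), comparator (10 μM) or iodoacetamide (10 mM). Chase with alkyne probe (10 μM, 1 h), then Cu-catalysed click with biotin-azide and LC–MS/MS. Targets were proteins at ratio ≤0.1 versus DMSO in the compound and IAM groups and ~1 in the comparator group.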

Staphylococcus aureus [2] = test: Binding affinity to Staphylococcus aureus ATCC 29213 Catabolite control protein A at 10 uM in presence of 9-(Pent-4-yn-1-yl)-1a,10a-dihydro-2H-oxireno[2',3':4,5]-benzo[1,2-a]carbazole-2,10(9H)-dione after 1 hr by biotin-azide fluorescence dependent LC-MS/MS-based ABPP assay; outline: as §1
Escherichia coli = test: Antibacterial activity against Escherichia coli ATCC 25922 after 16 to 18 hrs by CLSI M07-A10 protocol based dilution method; type: functional
Staphylococcus aureus [3] = test: Bactericidal activity against Staphylococcus aureus ATCC 29213 at 1 to 10 times MIC preincubated up to 24 hrs under shaking condition followed by bacterial plating on Tryptic Soy agar and measured after 18 to 20 hrs by time kill assay; type: functional, organism-based
Staphylococcus aureus [4] = test: Binding affinity to Staphylococcus aureus ATCC 29213 Methionine aminopeptidase at 10 uM in presence of 9-(Pent-4-yn-1-yl)-1a,10a-dihydro-2H-oxireno[2',3':4,5]-benzo[1,2-a]carbazole-2,10(9H)-dione after 1 hr by biotin-azide fluorescence dependent LC-MS/MS-based ABPP assay; outline: as §1
Staphylococcus aureus [5] = test: Antibacterial activity against vancomycin-resistant Staphylococcus aureus HIP11714 after 16 to 18 hrs by CLSI M07-A10 protocol based dilution method; type: functional
[6] = Chemical reactivity assessed as thiolated-adduct formation at 25 uM using 4-nitrobenzyl thiol after 1 hr by HPLC analysis; type: physicochemical
Staphylococcus aureus [7] = test: Binding affinity to Staphylococcus aureus ATCC 29213 Thioredoxin at 10 uM in presence of 9-(Pent-4-yn-1-yl)-1a,10a-dihydro-2H-oxireno[2',3':4,5]-benzo[1,2-a]carbazole-2,10(9H)-dione after 1 hr by biotin-azide fluorescence dependent LC-MS/MS-based ABPP assay; outline: as §1
Staphylococcus aureus [8] = test: Binding affinity to Staphylococcus aureus ATCC 29213 Hydroxyethylthiazole kinase at 10 uM in presence of 9-(Pent-4-yn-1-yl)-1a,10a-dihydro-2H-oxireno[2',3':4,5]-benzo[1,2-a]carbazole-2,10(9H)-dione after 1 hr by biotin-azide fluorescence dependent LC-MS/MS-based ABPP assay; outline: as §1
[9] = Selectivity index, ratio of CC50 for African green monkey Vero cells to MIC90 for Staphylococcus aureus ATCC 29213; type: toxicity; conditions: read-out: Selectivity Index
Staphylococcus aureus [10] = test: Antibacterial activity against vancomycin-resistant Staphylococcus aureus SA-HIP-14300 after 16 to 18 hrs by CLSI M07-A10 protocol based dilution method; type: functional
Klebsiella pneumoniae = test: Antibacterial activity against Klebsiella pneumoniae ATCC BAA-1705 after 16 to 18 hrs by CLSI M07-A10 protocol based dilution method; type: functional
Staphylococcus aureus [11] = test: Antibacterial activity against vancomycin-resistant Staphylococcus aureus 1002434 after 16 to 18 hrs by CLSI M07-A10 protocol based dilution method; type: functional
Staphylococcus aureus [12] = test: Antibacterial activity against vancomycin-resistant Staphylococcus aureus AIS100050 after 16 to 18 hrs by CLSI M07-A10 protocol based dilution method; type: functional
Staphylococcus aureus [13] = test: Binding affinity to Staphylococcus aureus ATCC 29213 MEP-cytidylyltransferase at 10 uM in presence of 9-(Pent-4-yn-1-yl)-1a,10a-dihydro-2H-oxireno[2',3':4,5]-benzo[1,2-a]carbazole-2,10(9H)-dione after 1 hr by biotin-azide fluorescence dependent LC-MS/MS-based ABPP assay; outline: as §1
Staphylococcus aureus [14] = test: Binding affinity to Staphylococcus aureus ATCC 29213 Transcriptional regulator at 10 uM in presence of 9-(Pent-4-yn-1-yl)-1a,10a-dihydro-2H-oxireno[2',3':4,5]-benzo[1,2-a]carbazole-2,10(9H)-dione after 1 hr by biotin-azide fluorescence dependent LC-MS/MS-based ABPP assay; outline: as §1
[15] = L-cysteine reactivity in pH 7.4 phosphate buffer assessed as compound remaining at 100 uM incubated for 1 hr by HPLC analysis
Pseudomonas aeruginosa = test: Antibacterial activity against Pseudomonas aeruginosa ATCC 27853 after 16 to 18 hrs by CLSI M07-A10 protocol based dilution method; type: functional
[16] = L-cysteine reactivity in pH 7.4 phosphate buffer assessed as pseudo first order rate constant at 100 uM measured at 10 mins time interval up to 60 mins by HPLC analysis
Staphylococcus aureus [17] = test: Antibacterial activity against vancomycin-resistant Staphylococcus aureus HIP14300 after 16 to 18 hrs by CLSI M07-A10 protocol based dilution method; type: functional
Staphylococcus aureus [18] = test: Antibacterial activity against vancomycin-resistant Staphylococcus aureus SA-71080 after 16 to 18 hrs by CLSI M07-A10 protocol based dilution method; type: functional
Staphylococcus aureus [19] = test: Bactericidal activity against vancomycin-resistant Staphylococcus aureus HIP11714 at 10 times MIC measured up to 24 hrs by time kill assay; type: functional, organism-based
Erythrocyte = test: Toxicity in human erythrocytes assessed as induction of hemolysis at 100 ug/ml incubated under shaking condition for 1 hr by spectrophotometric method; type: cell-based
Staphylococcus aureus [20] = test: Binding affinity to Staphylococcus aureus ATCC 29213 Heme peroxidase at 10 uM in presence of 9-(Pent-4-yn-1-yl)-1a,10a-dihydro-2H-oxireno[2',3':4,5]-benzo[1,2-a]carbazole-2,10(9H)-dione after 1 hr by biotin-azide fluorescence dependent LC-MS/MS-based ABPP assay; outline: as §1
Staphylococcus aureus [21] = test: Antibacterial activity against vancomycin-resistant Staphylococcus aureus SA-HIP-11983 after 16 to 18 hrs by CLSI M07-A10 protocol based dilution method; type: functional
Acinetobacter baumannii = test: Antibacterial activity against Acinetobacter baumannii BAA-1605 after 16 to 18 hrs by CLSI M07-A10 protocol based dilution method; type: functional
Staphylococcus aureus [22] = test: Binding affinity to Staphylococcus aureus ATCC 29213 DAPDC at 10 uM in presence of 9-(Pent-4-yn-1-yl)-1a,10a-dihydro-2H-oxireno[2',3':4,5]-benzo[1,2-a]carbazole-2,10(9H)-dione after 1 hr by biotin-azide fluorescence dependent LC-MS/MS-based ABPP assay; outline: as §1
Staphylococcus aureus [23] = test: Binding affinity to Staphylococcus aureus ATCC 29213 HxlR family transcriptional regulator at 10 uM in presence of 9-(Pent-4-yn-1-yl)-1a,10a-dihydro-2H-oxireno[2',3':4,5]-benzo[1,2-a]carbazole-2,10(9H)-dione after 1 hr by biotin-azide fluorescence dependent LC-MS/MS-based ABPP assay; outline: as §1

SMILES: CC(C)n1c2ccccc2c2ccc3c(c21)C(=O)C1OC1C3=O (stereo not drawn)
- Activity (Staphylococcus aureus [1]): Active
- Activity (Staphylococcus aureus [2]): Active
- MIC (Escherichia coli): 64 µg/mL (≈ 210 µM)
- Activity (Staphylococcus aureus [3]): Active
- Activity (Staphylococcus aureus [4]): Active
- MIC (Staphylococcus aureus [5]): 0.5 µg/mL (≈ 1.64 µM)
- Activity [6]: Active
- Activity (Staphylococcus aureus [7]): Active
- Activity (Staphylococcus aureus [8]): Active
- selectivity ratio [9]: > 200
- MIC (Staphylococcus aureus [10]): 0.5 µg/mL (≈ 1.64 µM)
- MIC (Klebsiella pneumoniae): 64 µg/mL (≈ 210 µM)
- MIC (Staphylococcus aureus [11]): 0.5 µg/mL (≈ 1.64 µM)
- MIC (Staphylococcus aureus [12]): 0.5 µg/mL (≈ 1.64 µM)
- Activity (Staphylococcus aureus [13]): Active
- Activity (Staphylococcus aureus [14]): Active
- Activity [15]: 34%
- MIC (Pseudomonas aeruginosa): 64 µg/mL (≈ 210 µM)
- K [16]: 7.54 ×10⁻² /min
- MIC (Staphylococcus aureus [17]): 0.5 µg/mL (≈ 1.64 µM)
- MIC (Staphylococcus aureus [18]): 0.5 µg/mL (≈ 1.64 µM)
- Activity (Staphylococcus aureus [19]): Active
- Activity (Erythrocyte): Non-Toxic
- Activity (Staphylococcus aureus [20]): Active
- MIC (Staphylococcus aureus [21]): 0.5 µg/mL (≈ 1.64 µM)
- MIC (Acinetobacter baumannii): 64 µg/mL (≈ 210 µM)
- Activity (Staphylococcus aureus [22]): Active
- Activity (Staphylococcus aureus [23]): Active
